Results reported in ChEMBL document CHEMBL1811827, “Novel nonsecosteroidal vitamin D3 carboxylic acid analogs for osteoporosis, and SAR analysis” (Bioorg Med Chem, 2011).

What was measured:
[1] = Total clearance in Sprague-Dawley rat at 100 ug/kg, iv; type: ADME, organism-based; details: in vivo, 0.1 mg/kg
Procedure, shortened: (§1)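 Rats given 100 µg/kg orally or intravenously; F, T1/2, Cmax, AUCinf, MRT and total clearance derived.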

Rattus norvegicus [2] = assay: Prevention of bone mineral density loss in ovariectomized Sprague-Dawley rat osteoporosis model administered orally once daily for 5 times per week; type: functional, organism-based
Procedure, shortened: (§2)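 Female Sprague–Dawley rats, 8 weeks old, ovariectomized or sham-operated; from one day post-surgery, OVX groups (n = 8) given 0.22, 0.67 or 2.0 µg/kg orally in MCT vehicle (1 mL/kg), five times per week for 4 weeks. 24 h after last dose, serum calcium by autoanalyzer and distal femur BMD by dual-energy X-ray absorptiometry.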

Rattus norvegicus [3] = assay: Toxicity in ovariectomized Sprague-Dawley rat osteoporosis model assessed as body weight loss at 2 ug/kg, po administered once daily for 5 times per week; type: organism-based; details: in vivo, 0.002 mg/kg
Rattus norvegicus [4] = assay: Toxicity in ovariectomized Sprague-Dawley rat osteoporosis model assessed as induction of hypercalcemia at 2 ug/kg, po administered once daily for 5 times per week; type: organism-based; details: in vivo, 0.002 mg/kg; procedure, shortened: as §2
Rattus norvegicus [5] = assay: Toxicity in ovariectomized Sprague-Dawley rat osteoporosis model assessed as body weight loss at […], po administered once daily for 5 times per week; type: organism-based; details: in vivo
Rattus norvegicus [6] = assay: Toxicity in ovariectomized Sprague-Dawley rat osteoporosis model assessed as induction of hypercalcemia at […], po administered once daily for 5 times per week; type: organism-based; details: in vivo
[7] = target: T1, Vitamin D3 receptor (Homo sapiens) (UniProt P11473); assay: Agonist activity at human VDR in human MG63 cells assessed as stimulation of VDRE-mediated luciferase reporter gene activity relative to 1,25(OH)2D3; type: functional, cell-based; set-up: concentration or dose not given beside the values; details: MG-63
T1 sequence (whole entry): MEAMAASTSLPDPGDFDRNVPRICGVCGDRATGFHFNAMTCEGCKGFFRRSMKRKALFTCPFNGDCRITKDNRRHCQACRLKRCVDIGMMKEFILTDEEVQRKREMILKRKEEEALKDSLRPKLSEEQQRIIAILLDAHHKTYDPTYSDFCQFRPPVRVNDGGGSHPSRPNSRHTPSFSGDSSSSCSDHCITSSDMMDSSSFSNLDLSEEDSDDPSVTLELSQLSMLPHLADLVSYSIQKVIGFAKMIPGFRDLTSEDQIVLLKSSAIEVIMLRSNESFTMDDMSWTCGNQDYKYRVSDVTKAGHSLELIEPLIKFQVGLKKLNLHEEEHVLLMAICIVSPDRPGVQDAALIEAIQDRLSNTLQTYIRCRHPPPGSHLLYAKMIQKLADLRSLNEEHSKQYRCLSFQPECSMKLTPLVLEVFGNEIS

[8] = target: T1, Vitamin D3 receptor (Homo sapiens); assay: Agonist activity at human VDR in human MG63 cells assessed as stimulation of osteocalcin production by enzyme immunoassay relative to 1,25(OH)2D3; type: functional, cell-based; set-up: concentration or dose not given beside the values; details: MG-63
[9] = Oral bioavailability in Sprague-Dawley rat at 100 ug/kg; type: ADME, organism-based; details: in vivo, 0.1 mg/kg; procedure, shortened: as §1
[10] = Half life in Sprague-Dawley rat at 100 ug/kg, po; type: ADME, organism-based; details: in vivo, 0.1 mg/kg; procedure, shortened: as §1
[11] = Half life in Sprague-Dawley rat at 100 ug/kg, iv; type: ADME, organism-based; details: in vivo, 0.1 mg/kg; procedure, shortened: as §1
[12] = Cmax in Sprague-Dawley rat at 100 ug/kg, po; type: ADME, organism-based; set-up: dose 100 ug/kg, route oral; details: in vivo, 0.1 mg/kg; procedure, shortened: as §1
[13] = AUC (infinity) in Sprague-Dawley rat at 100 ug/kg, po; type: ADME, organism-based; set-up: dose 100 ug/kg, time infinity, route oral; details: plasma, 0.1 mg/kg; procedure, shortened: as §1
[14] = AUC (infinity) in Sprague-Dawley rat at 100 ug/kg, iv; type: ADME, organism-based; set-up: dose 100 ug/kg, time infinity, route intravenous; details: plasma, 0.1 mg/kg; procedure, shortened: as §1
[15] = Mean residence time in Sprague-Dawley rat at 100 ug/kg, po; type: ADME, organism-based; details: in vivo, 0.1 mg/kg; procedure, shortened: as §1
[16] = Mean residence time in Sprague-Dawley rat at 100 ug/kg, iv; type: ADME, organism-based; details: in vivo, 0.1 mg/kg; procedure, shortened: as §1
[17] = Total clearance in Sprague-Dawley rat at 100 ug/kg, po; type: ADME, organism-based; details: in vivo, 0.1 mg/kg; procedure, shortened: as §1

## CCC(CC)(c1ccc(OCC(O)C(C)(C)C)c(C)c1)c1ccc(OC[C@@H](O)CCC(=O)O)c(C)c1 (mixture of isomers)
[1]
  clearance: 1.47 mL/min/kg
Rattus norvegicus [2]
  inhibition: Dose-dependent effect
Rattus norvegicus [3]
  Activity: Toxic
Rattus norvegicus [4]
  Activity: Toxic
Rattus norvegicus [5]
  Activity: Non-toxic
Rattus norvegicus [6]
  Activity: Non-toxic
[7]
  Activity: 20%
[8]
  Activity: 484%
[9]
  bioavailability: 13%
[10]
  half-life: 8 h
[11]
  half-life: 10.6 h
[12]
  Cmax: 11.6 ng/mL
[13]
  AUC(0-inf): 151 ng·h/mL
[14]
  AUC(0-inf): 1150 ng·h/mL
[15]
  MRT: 12.3 h
[16]
  MRT: 9.2 h
[17]
  CL/F: 11.5 mL/min/kg

## CCC(CC)(c1ccc(CCC(O)C(C)(C)C)c(C)c1)c1ccc(OC[C@@H](O)CCC(=O)O)c(C)c1 (mixture of isomers)
[7]
  Activity: 52%
[8]
  Activity: 68%

## CCC(CC)(c1ccc(OCCCCC(=O)O)c(C)c1)c1ccc(OCC(O)C(C)(C)C)c(C)c1 (racemic)
[1]
  clearance: 50.9 mL/min/kg
[7]
  Activity: 19%
[8]
  Activity: 205%
[9]
  bioavailability: 33%
[10]
  half-life: 3.1 h
[11]
  half-life: 1.3 h
[12]
  Cmax: 3.6 ng/mL
[13]
  AUC(0-inf): 10.9 ng·h/mL
[14]
  AUC(0-inf): 32.9 ng·h/mL
[15]
  MRT: 3.8 h
[16]
  MRT: 0.5 h
[17]
  CL/F: 156 mL/min/kg

## CCC(CC)(c1ccc(CCC(O)C(C)(C)C)c(C)c1)c1ccc(OCCCCC(=O)O)c(C)c1 (racemic)
[7]
  Activity: 31%
[8]
  Activity: 368%

## CCC(CC)(c1ccc(CCC(O)C(C)(C)C)c(C)c1)c1ccc(OCCCCCC(=O)O)c(C)c1 (racemic)
[7]
  Activity: 16%
[8]
  Activity: 168%

## CCC(CC)(c1ccc(CCC(O)C(C)(C)C)c(C)c1)c1ccc(OCCCCCCC(=O)O)c(C)c1 (racemic)
[7]
  Activity: 2.2%
[8]
  Activity: 9.3%

## CCC(CC)(c1ccc(OCC(=O)O)c(C)c1)c1ccc(OCC(O)C(C)(C)C)c(C)c1 (racemic)
[7]
  Activity: 1.4%
[8]
  Activity: < 13%

## CCC(CC)(c1ccc(OCCC(=O)O)c(C)c1)c1ccc(OCC(O)C(C)(C)C)c(C)c1 (racemic)
[7]
  Activity: 6.2%
[8]
  Activity: 49%

## CCC(CC)(c1ccc(OCCCC(=O)O)c(C)c1)c1ccc(OCC(O)C(C)(C)C)c(C)c1 (racemic)
[7]
  Activity: 2.6%
[8]
  Activity: < 13%
